Measured values: ChEMBL document CHEMBL1806443, “Novel imidazo[4,5-b]pyridine and triaza-benzo[c]fluorene derivatives: synthesis, antiproliferative activity and DNA binding studies” (Eur J Med Chem, 2011)
Active and inactive are the calls of the source. No cut-off for these calls is given here.

Experiments:
HEp-2 = experiment: Cytostatic activity against human Hep2 cells at 1 to 10 uM after 72 hrs by MTT assay; assay type: functional, cell-based
Summary of the method: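 Monolayers in DMEM with 10% FBS, 2 mM L-glutamine, penicillin and streptomycin (37 °C, 5% CO2) were seeded at 3000–6000 cells/well on day 0. Five 10-fold dilutions (0.01–100 µM) were added, followed by 72-h incubation and MTT read-out. Absorbances were converted to percentage growth by the NIH formulae. Each point was run in quadruplicate in three experiments; ANOVA with Tukey test.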

WI-38 = experiment: Antiproliferative activity against human WI38 cells after 72 hrs by MTT assay; assay type: cell-based; settings: Homo sapiens, WI-38, 72 h
Summary of the method: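 Monolayer cells in DMEM with 10% FBS, 2 mM L-glutamine, penicillin and streptomycin at 37 °C, 5% CO2. Seeded at 3000-6000 cells/well by doubling time on day 0. Five 10-fold dilutions (0.01–100 µM) were added and incubated 72 h. MTT read-out, converted to percentage growth. IC50 by linear regression between bracketing concentrations. Quadruplicate points, three independent experiments, ANOVA/Tukey p<0.05.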

MIA PaCa-2 [1] = experiment: Cell cycle arrest in human MIAPaCa2 cells assessed as accumulation at subG1 phase at 1 uM after 48 hrs by propidium iodide staining based flow cytometeric analysis (reference value: 46.8 +/- 0.7%); assay type: functional
Nucleic Acid = experiment: Binding affinity to calf thymus DNA assessed as fluorescence quenching at compound to DNA ratio of 0.28 by fluorimetric titrations; assay type: nucleic-acid assay; settings: Bos taurus
Summary of the method: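 Fluorimetric titration: portions of ct-DNA (sonicated, filtered, concentration as phosphate) added to compound in cacodylate buffer pH 7.0, I = 0.05 mol dm^-3. Emission 350–600 nm, sample absorbance <0.05 at excitation, mostly DNA excess (r < 0.1). Ks and n = [bound compound]/[DNA phosphate] by non-linear least-squares Scatchard fitting.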

MIA PaCa-2 [2] = experiment: Cell cycle arrest in human MIAPaCa2 cells assessed as accumulation at subG1 phase at 5 uM after 24 hrs by propidium iodide staining based flow cytometeric analysis (reference value: 48.7 +/- 0.7%); assay type: functional

- log Ks (Nucleic Acid): 5.9
Structure (SMILES): Cl.c1cnc2nc3ccc4ccc(C5=NCCN5)cc4n3c2c1
- Activity (HEp-2): Active
- IC50 (WI-38): 1770 nM
- Activity (MIA PaCa-2 [1]): 33.8%
- Activity (MIA PaCa-2 [2]): 53.4%
